From ChEMBL document CHEMBL2331084, “Synthesis and evaluation of oxime derivatives as modulators for amyloid beta-induced mitochondrial dysfunction” (Eur J Med Chem, 2013)

How the values were obtained:
HT-22 [1] = test: Inhibition of mPTP in mouse HT22 cells assessed as reduction in amyloid beta-induced mitochondrial membrane damage at 10 uM incubated for 10 mins prior to amyloid beta-challenge measured every 1 hr for 3 hrs by JC-1 based fluorometric analysis; assay type: cell-based; parameters: scale not given: the % may be the effect or the level left
Method in brief: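 HT-22 cells, 30,000 per well, seeded a day earlier, loaded with 7.5 μM JC-1 (final) in phenol red-free Opti-MEM for 1 h 15 min at 37 °C, then PBS-washed. Compound solution at 10 μM for 10 min at 37 °C, then amyloid beta 1–42 solution at 10 μM. Red (ex/em 530/580) and green (485/530) fluorescence read hourly for 3 h. Green/red ratio change normalised to vehicle as 100%.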

[2] = Metabolic stability in human liver microsomes at 1 uM after 30 mins by LC/MS analysis; assay type: ADME, Microsome; settings: read-out: Stability
Method in brief: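 Pooled human liver microsomes (0.5 mg/mL protein), compound at 1 μM, 1.2 mM NADPH, 100 mM phosphate pH 7.4, 37 °C with shaking for 30 min, in duplicate. Stopped with ice-cold acetonitrile containing internal standard, centrifuged, supernatant analysed by LC–MS/MS for % remaining.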

[3] = Cytotoxicity against mouse […] cells assessed as cell viability at 10 uM after 24 hrs by MTT assay; assay type: cell-based; settings: read-out: Activity
HT-22 [4] = test: Neuroprotective activity against in mouse HT22 cells assessed as inhibition of amyloid beta-induced toxicity at 10 uM incubated for 10 mins prior to amyloid beta-challenge measured after 24 hrs by MTT assay; assay type: functional
Method in brief: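 HT-22 mouse hippocampal cells (DMEM, 10% FBS), 5000 per well, seeded a day before. Compound solution at 10 μM added 10 min before amyloid beta 1–42 solution at 10 μM, then 24 h at 37 °C. MTT 2 h, then acidified Triton/isopropanol for 1 h at RT, A570. Vehicle subtracted; % inhibition versus Aβ-treated vehicle; viability from wells without Aβ.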

[5] = Ratio of drug uptake in brain to drug uptake in plasma in ICR mouse at 10 mg/kg, po; assay type: ADME, organism-based; parameters: dose 10 mg/kg, route oral; settings: read-out: BPR
Plasma = test: Metabolic stability in rat plasma at 0.5 ug/ml after 2 hrs by LC/MS analysis; assay type: ADME, cell-free; settings: 2 h
Method in brief: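 Drug-free rat plasma spiked from acetonitrile stock to 0.5 μg/mL, held at 37 °C with shaking for 0, 15, 30, 60 and 120 min. Quenched with 2 volumes of acetonitrile containing carbamazepine internal standard, centrifuged, supernatant quantified by LC–MS/MS.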

[6] = Cmax in Sprague-Dawley rat at 3 mg/kg, ip; assay type: ADME, organism-based; parameters: dose 3 mg/kg, route intraperitoneal; settings: in vivo
[7] = Tmax in ICR mouse at 10 mg/kg, po; assay type: ADME, organism-based; parameters: dose 10 mg/kg, route oral; settings: in vivo
[8] = Terminal half life in Sprague-Dawley rat at 3 mg/kg, ip; assay type: ADME, organism-based; parameters: dose 3 mg/kg, route intraperitoneal; settings: in vivo, read-out: beta t1/2
HT-22 [9] = test: Inhibition of mPTP in mouse HT22 cells assessed as recovery in amyloid beta-suppressed ATP level at 5 uM incubated for 10 mins prior to amyloid beta-challenge measured for 7 hrs relative to control; assay type: cell-based; parameters: scale not given: the % may be the effect or the level left
Method in brief: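 HT-22 mouse hippocampal cells, grown in DMEM with 10% FBS at 37 °C and 5% CO2, were seeded the day before. Compound (10 µM solution) added 10 min before amyloid beta 1-42 (10 µM solution), then 7 h at 37 °C. Lysates normalised to equal protein by BCA, and ATP measured with a luciferase kit. % recovery is relative to the amyloid-treated vehicle. Viability is from ATP without amyloid beta.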

[10] = AUC (0 to infinity) in Sprague-Dawley rat at 3 mg/kg, ip; assay type: ADME, organism-based; parameters: dose 3 mg/kg, route intraperitoneal, time infinity; settings: plasma
[11] = AUClast in Sprague-Dawley rat at 3 mg/kg, ip; assay type: ADME, organism-based; parameters: dose 3 mg/kg, route intraperitoneal, time 0 - last; settings: plasma
[12] = AUClast in ICR mouse at 10 mg/kg, po; assay type: ADME, organism-based; parameters: time 0 - last, dose 10 mg/kg, route oral; settings: plasma
[13] = Cytotoxicity against mouse […] cells assessed as cell viability at 5 uM; assay type: cell-based; settings: HT22 cells, read-out: Activity
[14] = Tmax in Sprague-Dawley rat at 3 mg/kg, ip; assay type: ADME, organism-based; parameters: dose 3 mg/kg, route intraperitoneal; settings: in vivo
[15] = Cmax in ICR mouse at 10 mg/kg, po; assay type: ADME, organism-based; parameters: dose 10 mg/kg, route oral; settings: in vivo

Compound `Clc1ccc(COc2ccccc2/C=N/OC2CN3CCC2CC3)cc1` (configuration not stated) has an Activity (HT-22 [1]) of 85%.
In the case of `COc1ccccc1/C=N/OC1CCN(C)C1` (configuration not stated), the Activity (HT-22 [1]) is reported as 147%.
In the case of `FC(F)(F)c1cccc(COc2ccccc2/C=N/OC2CN3CCC2CC3)c1` (configuration not stated), the Activity (HT-22 [1]) is reported as 90%.
With `Fc1cccc(COc2ccccc2/C=N/OC2CN3CCC2CC3)c1` (configuration not stated) the Activity (HT-22 [1]) was 75%.
With `COc1ccccc1/C=N/OC1CCN(Cc2ccccc2)C1` (configuration not stated) the Activity (HT-22 [1]) was 81%.
`CC(C)N1CCC(O/N=C/c2cccc(C(F)(F)F)c2)C1` (configuration not stated) gave an Activity (HT-22 [1]) of 54%.
Work on `COc1ccc(COc2ccccc2/C=N/OC2CN3CCC2CC3)cc1` (configuration not stated) yielded an Activity (HT-22 [1]) of 96%.
`CN1CCCC(O/N=C/c2cccc(C(F)(F)F)c2)C1` (configuration not stated) gave an Activity (HT-22 [1]) of 84%.
With `Brc1ccccc1/C=N/OC1CN2CCC1CC2` (configuration not stated) the Activity (HT-22 [1]) was 93%.
`CN1CCC(O/N=C/c2cccc(C(F)(F)F)c2)C1` (configuration not stated) showed an Activity (HT-22 [1]) of 108%.
With `Clc1cccc(Cl)c1COc1ccccc1/C=N/OC1CN2CCC1CC2` (configuration not stated) the Activity (HT-22 [1]) was 96%.
`FC(F)(F)c1ccccc1/C=N/OC1CN2CCC1CC2` (configuration not stated) showed an Activity (HT-22 [1]) of 86%.
In the case of `Clc1ccc(COc2ccccc2/C=N/OC2CCN(Cc3ccccc3)C2)c(Cl)c1` (configuration not stated), the Activity (HT-22 [1]) is reported as 61%.
`CN1CCC(O/N=C/c2ccccc2OCc2ccccc2)C1` (configuration not stated) showed an Activity (HT-22 [1]) of 69%.
With `CN1CCCC(O/N=C/c2ccccc2OCc2ccc(Cl)cc2Cl)C1` (configuration not stated) the Activity (HT-22 [1]) was 64%.
In the case of `FC(F)(F)c1cccc(/C=N/OC2CN3CCC2CC3)c1` (configuration not stated), the Activity (HT-22 [1]) is reported as 74%.
With `C(=N\OC1CN2CCC1CC2)/c1ccccc1OCc1ccccc1` (configuration not stated) the remaining at 0.5 h, 1 µM [2] was 85%, the viability at 24 h, 10 µM [3] was 84% and the inhibition at 10 µM (HT-22 [4]) was 0%. The Kp [5] was 273, the Stability (Plasma) was “Stable” and the Cmax [6] was 524 ng/mL. It also gave a Tmax [7] of 5 min, an Activity (HT-22 [1]) of 59% and a half-life [8] of 366 min. It also gave an Activity (HT-22 [9]) of 13%, an AUC(0-inf) [10] of 990 ng·h/mL and an AUC(0-t) [11] of 930 ng·h/mL. The AUC(0-t) [12] was 525 ng·h/mL, the viability at 5 µM [13] was 92% and the Tmax [14] was 25 min. The Cmax [15] was 330 ng/mL.
`Fc1cccc(/C=N/OC2CN3CCC2CC3)c1` (configuration not stated) showed an Activity (HT-22 [1]) of 92%.
In the case of `FC(F)(F)c1ccc(COc2ccccc2/C=N/OC2CN3CCC2CC3)cc1` (configuration not stated), the Activity (HT-22 [1]) is reported as 85%.
Work on `COc1ccccc1/C=N/OC1CCN(C(C)C)C1` (configuration not stated) yielded an Activity (HT-22 [1]) of 55%.
In the case of `Brc1cccc(/C=N/OC2CN3CCC2CC3)c1` (configuration not stated), the Activity (HT-22 [1]) is reported as 95%.
Work on `Fc1ccccc1COc1ccccc1/C=N/OC1CN2CCC1CC2` (configuration not stated) yielded an Activity (HT-22 [1]) of 82%.
`CC(C)N1CCC(O/N=C/c2ccccc2OCc2cccc(F)c2)C1` (configuration not stated) showed an Activity (HT-22 [1]) of 39%, an Activity (HT-22 [9]) of -223% and a viability at 5 µM [13] of 94%.
With `Fc1ccccc1/C=N/OC1CN2CCC1CC2` (configuration not stated) the Activity (HT-22 [1]) was 96%.
`C(=N\OC1CN2CCC1CC2)/c1ccccc1Oc1ccccc1` (configuration not stated) gave an Activity (HT-22 [1]) of 84%.
